According to ChEMBL document CHEMBL4689842, “EUbOPEN Chemogenomics Library wave 1” (2021):

Tested on: U2OS
Experiment: Multiplex assay against U2OS
Assay type: toxicity, cell-based
Settings: human
In short: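 Live cells carried four stains from seeding: Hoechst33342, BioTracker Green Microtubule Cytoskeleton Dye, MitoTracker Red and Annexin V Alexa Fluor 680. They were imaged on a CQ1 microscope at 37°C and 5% CO2 after compound addition. Using CellPathfinder machine-learning gating, cells were split into Hoechst high-intensity objects or normal cells, normal cells into healthy, pyknosed or fragmented nuclei, and pyknosed cells into mitotic or apoptotic; tubulin, mitochondrial-mass and membrane-permeability phenotypes are per cents of healthy-nucleus cells.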

[1] = 12 h, 1 µM, compound concentration 1 uM, replicate 1
[2] = 12 h, 1 µM, compound concentration 1 uM, replicate 2
[3] = 12 h, 10 µM, compound concentration 10 uM, replicate 1
[4] = 12 h, 10 µM, compound concentration 10 uM, replicate 2
[5] = 24 h, 1 µM, compound concentration 1 uM, replicate 1
[6] = 24 h, 1 µM, compound concentration 1 uM, replicate 2
[7] = 24 h, 10 µM, compound concentration 10 uM, replicate 1
[8] = 24 h, 10 µM, compound concentration 10 uM, replicate 2
[9] = 48 h, 1 µM, compound concentration 1 uM, replicate 1
[10] = 48 h, 1 µM, compound concentration 1 uM, replicate 2
[11] = 48 h, 10 µM, compound concentration 10 uM, replicate 1
[12] = 48 h, 10 µM, compound concentration 10 uM, replicate 2

Cc1csc2c(N[C@@H](C)CN3CCN(S(=O)(=O)c4ccc(Cl)c(Cl)c4)CC3)ncnc12
Population Apoptotic (%) [1]: 70%
Population Fragmented Nuclei (%) [1]: 14%
Population Healthy Nuclei (%) [1]: 66%
Population Hoechst High Intensity Objects (%) [1]: 8%
Population Membrane Permeable-Phenotype (%) [1]: 4%
Population Mitochondria Different-Phenotype (%) [1]: 31%
Population Mitotic Cells (%) [1]: 30%
Population Normal (%) [1]: 91%
Population Pyknosed Nuclei (%) [1]: 19%
Population Tubulin-Different-Phenotype (%) [1]: 50%
Total Cell Count [1]: 158
Population Apoptotic (%) [2]: 16%
Population Fragmented Nuclei (%) [2]: 5%
Population Healthy Nuclei (%) [2]: 84%
Population Hoechst High Intensity Objects (%) [2]: 5%
Population Membrane Permeable-Phenotype (%) [2]: 6%
Population Mitochondria Different-Phenotype (%) [2]: 33%
Population Mitotic Cells (%) [2]: 83%
Population Normal (%) [2]: 95%
Population Pyknosed Nuclei (%) [2]: 10%
Population Tubulin-Different-Phenotype (%) [2]: 47%
Total Cell Count [2]: 48
Population Apoptotic (%) [3]: 53%
Population Fragmented Nuclei (%) [3]: 15%
Population Healthy Nuclei (%) [3]: 57%
Population Hoechst High Intensity Objects (%) [3]: 9%
Population Membrane Permeable-Phenotype (%) [3]: 55%
Population Mitochondria Different-Phenotype (%) [3]: 100%
Population Mitotic Cells (%) [3]: 46%
Population Normal (%) [3]: 90%
Population Pyknosed Nuclei (%) [3]: 27%
Population Tubulin-Different-Phenotype (%) [3]: 100%
Total Cell Count [3]: 114
Population Apoptotic (%) [4]: 75%
Population Fragmented Nuclei (%) [4]: 12%
Population Healthy Nuclei (%) [4]: 67%
Population Hoechst High Intensity Objects (%) [4]: 4%
Population Membrane Permeable-Phenotype (%) [4]: 56%
Population Mitochondria Different-Phenotype (%) [4]: 98%
Population Mitotic Cells (%) [4]: 25%
Population Normal (%) [4]: 95%
Population Pyknosed Nuclei (%) [4]: 19%
Population Tubulin-Different-Phenotype (%) [4]: 98%
Total Cell Count [4]: 60
Population Apoptotic (%) [5]: 73%
Population Fragmented Nuclei (%) [5]: 7%
Population Healthy Nuclei (%) [5]: 78%
Population Hoechst High Intensity Objects (%) [5]: 8%
Population Membrane Permeable-Phenotype (%) [5]: 10%
Population Mitochondria Different-Phenotype (%) [5]: 27%
Population Mitotic Cells (%) [5]: 26%
Population Normal (%) [5]: 91%
Population Pyknosed Nuclei (%) [5]: 13%
Population Tubulin-Different-Phenotype (%) [5]: 45%
Total Cell Count [5]: 175
Population Apoptotic (%) [6]: 60%
Population Fragmented Nuclei (%) [6]: 11%
Population Healthy Nuclei (%) [6]: 73%
Population Hoechst High Intensity Objects (%) [6]: 4%
Population Membrane Permeable-Phenotype (%) [6]: 11%
Population Mitochondria Different-Phenotype (%) [6]: 25%
Population Mitotic Cells (%) [6]: 40%
Population Normal (%) [6]: 95%
Population Pyknosed Nuclei (%) [6]: 14%
Population Tubulin-Different-Phenotype (%) [6]: 23%
Total Cell Count [6]: 64
Population Apoptotic (%) [7]: 95%
Population Fragmented Nuclei (%) [7]: 18%
Population Healthy Nuclei (%) [7]: 44%
Population Hoechst High Intensity Objects (%) [7]: 5%
Population Membrane Permeable-Phenotype (%) [7]: 75%
Population Mitochondria Different-Phenotype (%) [7]: 100%
Population Mitotic Cells (%) [7]: 4%
Population Normal (%) [7]: 94%
Population Pyknosed Nuclei (%) [7]: 36%
Population Tubulin-Different-Phenotype (%) [7]: 100%
Total Cell Count [7]: 119
Population Apoptotic (%) [8]: 80%
Population Fragmented Nuclei (%) [8]: 15%
Population Healthy Nuclei (%) [8]: 57%
Population Hoechst High Intensity Objects (%) [8]: 4%
Population Membrane Permeable-Phenotype (%) [8]: 80%
Population Mitochondria Different-Phenotype (%) [8]: 97%
Population Mitotic Cells (%) [8]: 19%
Population Normal (%) [8]: 95%
Population Pyknosed Nuclei (%) [8]: 26%
Population Tubulin-Different-Phenotype (%) [8]: 97%
Total Cell Count [8]: 72
Population Apoptotic (%) [9]: 77%
Population Fragmented Nuclei (%) [9]: 8%
Population Healthy Nuclei (%) [9]: 79%
Population Hoechst High Intensity Objects (%) [9]: 3%
Population Membrane Permeable-Phenotype (%) [9]: 8%
Population Mitochondria Different-Phenotype (%) [9]: 16%
Population Mitotic Cells (%) [9]: 22%
Population Normal (%) [9]: 96%
Population Pyknosed Nuclei (%) [9]: 11%
Population Tubulin-Different-Phenotype (%) [9]: 30%
Total Cell Count [9]: 243
Population Apoptotic (%) [10]: 25%
Population Fragmented Nuclei (%) [10]: 12%
Population Healthy Nuclei (%) [10]: 82%
Population Hoechst High Intensity Objects (%) [10]: 4%
Population Mitochondria Different-Phenotype (%) [10]: 12%
Population Mitotic Cells (%) [10]: 75%
Population Normal (%) [10]: 95%
Population Pyknosed Nuclei (%) [10]: 4%
Population Tubulin-Different-Phenotype (%) [10]: 20%
Total Cell Count [10]: 89
Population Apoptotic (%) [11]: 87%
Population Fragmented Nuclei (%) [11]: 25%
Population Healthy Nuclei (%) [11]: 30%
Population Hoechst High Intensity Objects (%) [11]: 8%
Population Membrane Permeable-Phenotype (%) [11]: 78%
Population Mitochondria Different-Phenotype (%) [11]: 96%
Population Mitotic Cells (%) [11]: 12%
Population Normal (%) [11]: 91%
Population Pyknosed Nuclei (%) [11]: 43%
Population Tubulin-Different-Phenotype (%) [11]: 100%
Total Cell Count [11]: 159
Population Apoptotic (%) [12]: 92%
Population Fragmented Nuclei (%) [12]: 15%
Population Healthy Nuclei (%) [12]: 50%
Population Hoechst High Intensity Objects (%) [12]: 7%
Population Membrane Permeable-Phenotype (%) [12]: 84%
Population Mitochondria Different-Phenotype (%) [12]: 97%
Population Mitotic Cells (%) [12]: 7%
Population Normal (%) [12]: 92%
Population Pyknosed Nuclei (%) [12]: 34%
Population Tubulin-Different-Phenotype (%) [12]: 97%
Total Cell Count [12]: 91
